Experimental data: publication PMC10494472 (Saudi Pharmaceutical Journal : SPJ, 2023)

Key:
Type in all cases: biochemical
α-glucosidase (maltase) = α-glucosidase (maltase) (Saccharomyces cerevisiae, UniProt P53341); assay: α-glucosidase inhibition assay
FAS from chicken liver = FAS from chicken liver (Gallus gallus, UniProt P12276); assay: FAS inhibition assay
How it was run: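 Chicken liver FAS (10 µg) with test compound (10–200 µg/mL) in 100 mM potassium phosphate buffer containing 1 mM dithiothreitol, 1 mM EDTA, 10 µM malonyl-CoA, 3 µM acetyl-CoA and 35 µM NADPH. Activity was followed at 37 °C as the change in NADPH absorbance at 340 nm. The blank omitted the enzyme.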

XO = XO (Bos taurus, UniProt P80457); assay: XO inhibition assay
XO, sequence (P80457 whole entry): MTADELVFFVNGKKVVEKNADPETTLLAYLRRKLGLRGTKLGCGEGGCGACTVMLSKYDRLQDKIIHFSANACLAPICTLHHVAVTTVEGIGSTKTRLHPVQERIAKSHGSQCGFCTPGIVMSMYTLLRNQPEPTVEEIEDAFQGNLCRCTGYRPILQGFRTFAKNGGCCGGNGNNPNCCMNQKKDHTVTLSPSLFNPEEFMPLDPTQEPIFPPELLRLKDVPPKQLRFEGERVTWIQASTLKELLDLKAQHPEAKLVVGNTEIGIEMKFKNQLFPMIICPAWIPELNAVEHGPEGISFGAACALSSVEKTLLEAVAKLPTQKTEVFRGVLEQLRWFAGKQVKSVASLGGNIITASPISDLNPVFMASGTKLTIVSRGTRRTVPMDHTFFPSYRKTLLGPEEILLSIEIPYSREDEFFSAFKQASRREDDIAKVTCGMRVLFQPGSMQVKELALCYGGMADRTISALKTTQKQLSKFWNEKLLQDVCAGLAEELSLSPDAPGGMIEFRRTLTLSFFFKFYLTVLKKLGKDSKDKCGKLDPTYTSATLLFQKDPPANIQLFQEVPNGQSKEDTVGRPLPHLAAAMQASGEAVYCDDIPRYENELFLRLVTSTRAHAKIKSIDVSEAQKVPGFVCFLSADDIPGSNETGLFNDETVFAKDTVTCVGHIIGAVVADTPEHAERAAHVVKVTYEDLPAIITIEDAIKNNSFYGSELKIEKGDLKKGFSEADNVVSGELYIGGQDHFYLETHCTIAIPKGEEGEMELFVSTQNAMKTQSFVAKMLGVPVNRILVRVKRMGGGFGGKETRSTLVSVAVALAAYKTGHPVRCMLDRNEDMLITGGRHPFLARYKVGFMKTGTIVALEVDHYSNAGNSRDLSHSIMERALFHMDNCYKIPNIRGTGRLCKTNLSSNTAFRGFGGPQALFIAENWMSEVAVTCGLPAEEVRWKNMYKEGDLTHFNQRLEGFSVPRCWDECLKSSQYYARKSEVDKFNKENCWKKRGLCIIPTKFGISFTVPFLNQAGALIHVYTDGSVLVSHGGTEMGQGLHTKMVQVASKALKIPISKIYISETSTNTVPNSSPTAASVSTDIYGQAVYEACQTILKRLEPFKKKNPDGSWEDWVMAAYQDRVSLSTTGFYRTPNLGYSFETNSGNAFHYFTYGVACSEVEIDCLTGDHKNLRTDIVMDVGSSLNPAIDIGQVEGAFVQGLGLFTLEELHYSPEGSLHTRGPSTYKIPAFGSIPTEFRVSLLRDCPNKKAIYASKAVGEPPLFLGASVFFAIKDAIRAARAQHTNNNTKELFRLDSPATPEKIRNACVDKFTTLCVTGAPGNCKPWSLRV

FAS from chicken liver, sequence (P12276 whole entry): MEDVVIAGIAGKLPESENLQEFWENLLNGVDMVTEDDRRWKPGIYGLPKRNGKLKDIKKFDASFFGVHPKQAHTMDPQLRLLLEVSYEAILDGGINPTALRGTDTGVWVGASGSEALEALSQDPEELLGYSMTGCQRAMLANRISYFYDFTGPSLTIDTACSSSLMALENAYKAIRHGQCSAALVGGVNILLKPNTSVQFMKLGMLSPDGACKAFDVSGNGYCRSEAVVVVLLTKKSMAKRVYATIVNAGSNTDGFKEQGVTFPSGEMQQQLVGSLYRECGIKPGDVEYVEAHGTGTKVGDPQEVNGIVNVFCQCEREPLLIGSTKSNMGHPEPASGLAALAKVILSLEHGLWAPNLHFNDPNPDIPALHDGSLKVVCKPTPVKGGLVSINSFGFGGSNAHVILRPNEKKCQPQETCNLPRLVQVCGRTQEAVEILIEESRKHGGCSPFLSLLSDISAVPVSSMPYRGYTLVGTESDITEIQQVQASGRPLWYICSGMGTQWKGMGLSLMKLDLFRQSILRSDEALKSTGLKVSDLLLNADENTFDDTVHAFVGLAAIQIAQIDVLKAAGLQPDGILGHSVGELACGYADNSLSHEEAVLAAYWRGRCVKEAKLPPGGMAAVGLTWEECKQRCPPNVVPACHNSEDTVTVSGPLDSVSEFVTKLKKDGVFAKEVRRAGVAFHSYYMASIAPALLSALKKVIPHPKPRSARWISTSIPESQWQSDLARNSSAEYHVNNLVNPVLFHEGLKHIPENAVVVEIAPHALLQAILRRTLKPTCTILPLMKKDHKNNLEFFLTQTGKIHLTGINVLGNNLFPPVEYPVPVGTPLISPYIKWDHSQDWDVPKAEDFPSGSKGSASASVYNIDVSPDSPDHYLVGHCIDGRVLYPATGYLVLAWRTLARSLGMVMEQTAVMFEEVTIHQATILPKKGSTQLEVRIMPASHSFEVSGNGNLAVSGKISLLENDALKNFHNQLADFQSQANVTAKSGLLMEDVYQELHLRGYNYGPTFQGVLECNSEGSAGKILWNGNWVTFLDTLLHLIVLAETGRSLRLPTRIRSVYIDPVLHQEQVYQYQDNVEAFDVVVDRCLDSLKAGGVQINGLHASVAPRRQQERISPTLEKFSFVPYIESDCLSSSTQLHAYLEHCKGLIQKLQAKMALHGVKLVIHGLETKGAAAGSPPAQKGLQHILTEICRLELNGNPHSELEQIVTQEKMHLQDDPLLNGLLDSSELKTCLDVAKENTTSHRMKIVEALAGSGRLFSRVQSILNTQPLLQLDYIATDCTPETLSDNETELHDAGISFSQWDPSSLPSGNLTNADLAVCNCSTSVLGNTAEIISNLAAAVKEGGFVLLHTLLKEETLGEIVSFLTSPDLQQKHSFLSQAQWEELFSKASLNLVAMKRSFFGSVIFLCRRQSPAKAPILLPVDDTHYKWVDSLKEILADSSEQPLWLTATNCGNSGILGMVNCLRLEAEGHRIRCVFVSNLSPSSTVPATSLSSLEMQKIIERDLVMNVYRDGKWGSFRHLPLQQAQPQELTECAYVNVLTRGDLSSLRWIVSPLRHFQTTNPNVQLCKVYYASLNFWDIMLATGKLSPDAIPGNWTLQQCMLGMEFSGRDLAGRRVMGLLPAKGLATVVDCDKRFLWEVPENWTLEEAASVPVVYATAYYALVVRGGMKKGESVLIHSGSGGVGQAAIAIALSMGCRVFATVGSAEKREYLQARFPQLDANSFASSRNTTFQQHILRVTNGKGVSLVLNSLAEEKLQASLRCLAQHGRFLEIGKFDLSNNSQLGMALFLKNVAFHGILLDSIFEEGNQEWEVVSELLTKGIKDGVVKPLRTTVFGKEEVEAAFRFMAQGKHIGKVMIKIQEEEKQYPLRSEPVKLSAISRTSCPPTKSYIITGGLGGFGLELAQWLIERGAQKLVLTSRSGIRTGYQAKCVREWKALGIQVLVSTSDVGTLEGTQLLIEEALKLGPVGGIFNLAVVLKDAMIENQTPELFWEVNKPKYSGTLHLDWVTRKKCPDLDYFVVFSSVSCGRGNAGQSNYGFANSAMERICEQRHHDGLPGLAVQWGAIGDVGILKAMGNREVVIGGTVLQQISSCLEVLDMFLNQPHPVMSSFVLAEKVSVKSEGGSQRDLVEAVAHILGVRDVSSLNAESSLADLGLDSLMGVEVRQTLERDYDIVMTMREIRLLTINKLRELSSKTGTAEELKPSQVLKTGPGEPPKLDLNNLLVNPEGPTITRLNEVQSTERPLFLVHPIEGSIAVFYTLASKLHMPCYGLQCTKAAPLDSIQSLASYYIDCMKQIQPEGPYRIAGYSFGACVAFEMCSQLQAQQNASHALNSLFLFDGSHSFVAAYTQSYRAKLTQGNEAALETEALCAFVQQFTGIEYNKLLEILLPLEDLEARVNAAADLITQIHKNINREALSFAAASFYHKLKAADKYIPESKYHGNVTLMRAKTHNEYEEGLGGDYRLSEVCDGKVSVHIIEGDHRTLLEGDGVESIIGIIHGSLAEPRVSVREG
α-glucosidase (maltase), sequence (P53341 whole entry): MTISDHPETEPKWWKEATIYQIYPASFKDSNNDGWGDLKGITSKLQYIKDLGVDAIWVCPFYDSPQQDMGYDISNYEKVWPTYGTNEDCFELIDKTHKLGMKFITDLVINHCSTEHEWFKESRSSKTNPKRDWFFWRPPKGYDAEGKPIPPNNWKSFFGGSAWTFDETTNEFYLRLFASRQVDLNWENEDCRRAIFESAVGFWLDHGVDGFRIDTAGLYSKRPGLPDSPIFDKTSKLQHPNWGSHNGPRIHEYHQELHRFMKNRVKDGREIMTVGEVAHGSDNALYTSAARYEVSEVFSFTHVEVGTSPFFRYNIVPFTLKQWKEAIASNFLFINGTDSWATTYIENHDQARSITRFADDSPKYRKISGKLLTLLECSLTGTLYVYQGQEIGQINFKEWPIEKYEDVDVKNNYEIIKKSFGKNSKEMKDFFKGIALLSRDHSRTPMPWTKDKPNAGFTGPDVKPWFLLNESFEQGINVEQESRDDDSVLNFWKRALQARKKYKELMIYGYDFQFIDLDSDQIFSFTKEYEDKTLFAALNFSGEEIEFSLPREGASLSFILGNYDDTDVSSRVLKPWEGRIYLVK

| Structure (SMILES) | IC50 (α-glucosidase (maltase)) | IC50 (FAS from chicken liver) | IC50 (XO) |
| --- | --- | --- | --- |
| C=C(C)[C@@H]1CC[C@]2(C)CC[C@]3(C)[C@H](CC[C@@H]4[C@@]5(C)CC[C@H](O)C(C)(C)[C@@H]5CC[C@]43C)[C@@H]12 [Compound 1, lupeol] | 101 µM | 98.3 µM | 109 µM |
| C=C(C)[C@@H]1CC[C@]2(CO)CC[C@]3(C)[C@H](CC[C@@H]4[C@@]5(C)CC[C@H](O)C(C)(C)[C@@H]5CC[C@]43C)[C@@H]12 [Compound 2, betulin] | 88 µM | 63.2 µM | 69.9 µM |
| COc1ccc(-c2cc(=O)c3c(O)cc(O)c(-c4cc(-c5cc(=O)c6c(O)cc(O)cc6o5)ccc4O)c3o2)cc1 [Compound 3, podocarpusflavone A] | – | 43.6 µM | – |
| O=c1cc(-c2ccc(O)c(-c3c(O)cc(O)c4c(=O)cc(-c5ccc(O)cc5)oc34)c2)oc2cc(O)cc(O)c12 [Compound 4, amentoflavone] | 92.8 µM | 75 µM | – |
